The values below come from ChEMBL document CHEMBL2331335, “Synthesis of hemslecin A derivatives: a new class of hepatitis B virus inhibitors” (Bioorg Med Chem Lett, 2013).

For series [1], the system named is Hepatitis B virus. In words: Antiviral activity against HBV infected in human HepG2.2.15 cells assessed as inhibition of viral surface antigen production. It counts as functional, organism-based. The following applies: HepG2 2.2.15. In outline: (§1)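 Assayed in HBV-producing HepG 2.2.15 cells, with tenofovir as positive control. HBsAg, HBeAg and HBV DNA replication were each measured, and IC50 was taken as the compound concentration giving 50% inhibition of the given marker.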

Series [2] in a line: Cytotoxicity against human HepG2.2.15 cells. It counts as cell-based, HepG2 2.2.15. The method, boiled down:
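Cytotoxicity was tested in HepG 2.2.15 cells alongside the anti-HBV assay. CC50 was taken as the compound concentration required to destroy 50% of the cells.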

The nature of series [3]: Selectivity index, ratio of CC50 for human HepG2.2.15 cells to IC50 for HBV infected in human HepG2.2.15 cells assessed as inhibition of viral DNA replication. It counts as functional. In outline: (§2)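 Selectivity index was calculated as CC50 (HepG 2.2.15 cytotoxicity) divided by IC50 for the given marker (HBV DNA replication, HBeAg or HBsAg), all measured in HepG 2.2.15 cells.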

The subject of series [4] is Hepatitis B virus. In words: Antiviral activity against HBV infected in human HepG2.2.15 cells assessed as inhibition of viral DNA replication. In kind it is functional, organism-based. To be noted: HepG2 2.2.15. The method, boiled down: as §1
Series [5] relates to Hepatitis B virus. In words: Antiviral activity against HBV infected in human HepG2.2.15 cells assessed as inhibition of viral e antigen production. It counts as functional, organism-based. To be noted: HepG2 2.2.15. The method, boiled down:
as §1

Series [6] can be described thus: Selectivity index, ratio of CC50 for human HepG2.2.15 cells to IC50 for HBV infected in human HepG2.2.15 cells assessed as inhibition of viral surface antigen production. It counts as functional. In outline:
as §2

A short description of series [7]: Selectivity index, ratio of CC50 for human HepG2.2.15 cells to IC50 for HBV infected in human HepG2.2.15 cells assessed as inhibition of viral e antigen production. It counts as functional. In outline:
as §2

Broadly, the IC50 is the concentration at which inhibition is half-maximal. The term CC50 denotes the concentration that lowers cell viability or growth by half. Higher therefore signals better tolerance by the cells. With `CC(=O)O[C@H]1C[C@@H]2C(=CC[C@@H]3[C@@]2(C)C(=O)C[C@]2(C)[C@@H]([C@@](C)(O)C(=O)CCC(C)(C)OC(C)=O)[C@H](OC(C)=O)C[C@@]32C)C(C)(C)[C@@H]1OC(C)=O`, the half-inhibitory concentration (IC50) in the series with Hepatitis B virus [1] was more than 807 µM; with Hepatitis B virus [4], 17.3 µM; in the series on Hepatitis B virus [5], more than 807 µM. This molecule registered a CC50 in series [2] of more than 807 µM. In series [3], the “Ratio CC50/IC50” value was more than 46.6.

As for `CC(=O)OC(C)(C)CCC(=O)[C@](C)(O)[C@H]1[C@H](O)C[C@@]2(C)[C@@H]3C[C@H]4O[C@@]45[C@@H](C[C@H](O)[C@@H](O)C5(C)C)[C@]3(C)C(=O)C[C@]12C`, the concentration for half-maximal inhibition (IC50) is more than 1740 µM in the series with Hepatitis B virus [1], 11.6 µM with Hepatitis B virus [4] and more than 1740 µM in the series on Hepatitis B virus [5]. The same molecule displayed a half-maximal cytotoxic concentration (CC50) in series [2] of more than 1740 µM. For the same molecule, the “Ratio CC50/IC50” value in series [3] was more than 150.5.

Turning to `CCC(=O)O[C@H]1C[C@@H]2C(=CC[C@@H]3[C@@]2(C)C(=O)C[C@]2(C)[C@@H]([C@@](C)(O)C(=O)CCC(C)(C)OC(C)=O)[C@H](OC(C)=O)C[C@@]32C)C(C)(C)[C@@H]1OC(=O)CC`, the IC50 with Hepatitis B virus [1] is more than 650 µM; with Hepatitis B virus [4] it was 19 µM; with Hepatitis B virus [5] it was more than 650 µM. Besides, the CC50 in series [2] is more than 650 µM. Further, the “Ratio CC50/IC50” value in series [3] is recorded as more than 34.2.

Regarding `COCC(=O)O[C@H]1C[C@H]2[C@]3(C)C(=O)C[C@]4(C)[C@@H]([C@@](C)(O)C(=O)CCC(C)(C)OC(C)=O)[C@H](OC(=O)COC)C[C@@]4(C)[C@@H]3C[C@@H](O)[C@@]2(OC(=O)c2cccc(Cl)c2)C(C)(C)[C@@H]1OC(=O)COC`, the concentration for half-maximal inhibition (IC50) with Hepatitis B virus [1], in the series on Hepatitis B virus [4] and with Hepatitis B virus [5] was more than 1740 µM throughout. Further, the CC50 in series [2] is more than 1740 µM.

On to `CCOCC(=O)O[C@H]1C[C@H]2[C@]3(C)C(=O)C[C@]4(C)[C@@H]([C@@](C)(O)C(=O)CCC(C)(C)OC(C)=O)[C@H](OC(=O)COCC)C[C@@]4(C)[C@@H]3C[C@@H](O)[C@@]2(OC(=O)c2cccc(Cl)c2)C(C)(C)[C@@H]1OC(=O)COCC`, for which the IC50 in the series on Hepatitis B virus [1], with Hepatitis B virus [4] and in the series with Hepatitis B virus [5] was more than 710 µM throughout. In series [2], this molecule registered a CC50 of more than 710 µM.

Take `CCC(=O)O[C@H]1C[C@@H]2C(=CC[C@@H]3[C@@]2(C)C(=O)C[C@]2(C)[C@@H]([C@@](C)(O)C(=O)CCC(C)(C)OC(C)=O)[C@H](O)C[C@@]32C)C(C)(C)[C@@H]1O`: the “Ratio CC50/IC50” value in series [6] turned out to be 8.1; in series [7], 8.7. The IC50 in the series with Hepatitis B virus [1] was determined as 15.6 µM; in the series on Hepatitis B virus [4], 4.7 µM; in the series on Hepatitis B virus [5] it was 14.4 µM. Moreover, the CC50 in series [2] is 126 µM.

Turning to `CC(=O)O[C@H]1C[C@H]2[C@]3(C)C(=O)C[C@]4(C)[C@@H]([C@@](C)(O)C(=O)CCC(C)(C)OC(C)=O)[C@H](OC(C)=O)C[C@@]4(C)[C@@H]3C[C@H]3O[C@]32C(C)(C)[C@@H]1OC(C)=O`, the IC50 in the series with Hepatitis B virus [1], in the series on Hepatitis B virus [4] and with Hepatitis B virus [5] was more than 961 µM in each case. The CC50 in series [2] is more than 961 µM.

For `CCOCC(=O)O[C@H]1C[C@H]2[C@]3(C)C(=O)C[C@]4(C)[C@@H]([C@@](C)(O)C(=O)CCC(C)(C)OC(C)=O)[C@H](OC(=O)COCC)C[C@@]4(C)[C@@H]3C[C@H]3O[C@]32C(C)(C)[C@@H]1OC(=O)COCC`, the IC50 in the series with Hepatitis B virus [1], with Hepatitis B virus [4] and with Hepatitis B virus [5] was more than 633 µM in each case. The same molecule yielded a CC50 in series [2] of more than 633 µM.

Take `CCCC(=O)O[C@H]1C[C@H]2[C@]3(C)C(=O)C[C@]4(C)[C@@H]([C@@](C)(O)C(=O)CCC(C)(C)OC(C)=O)[C@H](OC(=O)CCC)C[C@@]4(C)[C@@H]3C[C@H]3O[C@]32C(C)(C)[C@@H]1OC(=O)CCC`: the IC50 with Hepatitis B virus [1] was more than 618 µM; in the series with Hepatitis B virus [4], more than 618 µM; with Hepatitis B virus [5] it was 401 µM. This molecule returned a half-maximal cytotoxic concentration (CC50) in series [2] of more than 618 µM. For the same molecule, the “Ratio CC50/IC50” value in series [7] is more than 2.

For `CCOCC(=O)O[C@H]1C[C@@H]2C(=CC[C@@H]3[C@@]2(C)C(=O)C[C@]2(C)[C@@H]([C@@](C)(O)C(=O)CCC(C)(C)OC(=O)COCC)[C@H](OC(=O)COCC)C[C@@]32C)C(C)(C)[C@@H]1OC(=O)COCC`, the entries for the “Ratio CC50/IC50” value in series [6] and in series [3] were more than 6.4 and more than 17.8, respectively. The IC50 in the series on Hepatitis B virus [1] was 225 µM; in the series with Hepatitis B virus [4], 81.4 µM; in the series with Hepatitis B virus [5] it was more than 1450 µM. Further, the CC50 in series [2] is more than 1450 µM.

Take `COc1cccc(/C=C/C(=O)O[C@H]2C[C@@H]3C(=CC[C@@H]4[C@@]3(C)C(=O)C[C@]3(C)[C@@H]([C@@](C)(O)C(=O)CCC(C)(C)OC(C)=O)[C@H](OC(=O)/C=C/c5cccc(OC)c5)C[C@@]43C)C(C)(C)[C@@H]2OC(=O)/C=C/c2cccc(OC)c2)c1`: the half-maximal inhibitory concentration (IC50) in the series on Hepatitis B virus [1] is more than 719 µM; in the series with Hepatitis B virus [4], 51.2 µM; in the series with Hepatitis B virus [5], more than 719 µM. Moreover, the CC50 in series [2] is more than 719 µM. Besides, in series [3], the “Ratio CC50/IC50” value is listed as more than 14.

Regarding `CC(=O)O[C@H]1C[C@H]2[C@]3(C)C(=O)C[C@]4(C)[C@@H]([C@@](C)(O)C(=O)CCC(C)(C)OC(C)=O)[C@H](OC(C)=O)C[C@@]4(C)[C@@H]3C[C@@H](O)[C@@]2(OC(=O)c2cccc(Cl)c2)C(C)(C)[C@@H]1OC(C)=O`, the “Ratio CC50/IC50” value is on record as more than 5.9 in series [6] and more than 3.2 in series [7]. Moreover, the IC50 in the series with Hepatitis B virus [1] is 178 µM; with Hepatitis B virus [4], more than 1050 µM; with Hepatitis B virus [5], 327 µM. Moreover, in series [2], the CC50 was more than 1050 µM.

For the molecule `CCC(=O)O[C@H]1C[C@H]2[C@]3(C)C(=O)C[C@]4(C)[C@@H]([C@@](C)(O)C(=O)CCC(C)(C)OC(C)=O)[C@H](OC(=O)CC)C[C@@]4(C)[C@@H]3C[C@H]3O[C@]32C(C)(C)[C@@H]1OC(=O)CC`, the “Ratio CC50/IC50” value in series [6] is reported as more than 2.2. Besides, the 50% inhibitory concentration (IC50) is 768 µM in the series on Hepatitis B virus [1], more than 1670 µM with Hepatitis B virus [4] and more than 1670 µM in the series on Hepatitis B virus [5]. Also, the CC50 in series [2] was more than 1670 µM.

For `CCOCC(=O)O[C@H]1C[C@@H]2C(=CC[C@@H]3[C@@]2(C)C(=O)C[C@]2(C)[C@@H]([C@@](C)(O)C(=O)CCC(C)(C)OC(C)=O)[C@H](OC(=O)COCC)C[C@@]32C)C(C)(C)[C@@H]1OC(=O)COCC`, the half-inhibitory concentration (IC50) in the series on Hepatitis B virus [1] was more than 560 µM; in the series on Hepatitis B virus [4] it was 10 µM; in the series on Hepatitis B virus [5] it was more than 560 µM. The molecule further registered a CC50 in series [2] of more than 560 µM. Also, in series [3], the “Ratio CC50/IC50” value is on record as more than 55.8.

For the molecule `C[C@H](Cn1cnc2c(N)ncnc21)OCP(=O)(O)O` [TENOFOVIR ANHYDROUS], the “Ratio CC50/IC50” value in series [6] is reported as more than 1.1; in series [7], more than 1.5; in series [3], more than 3571.4. Besides, the IC50 worked out at 1570 µM in the series with Hepatitis B virus [1] and 0.49 µM in the series on Hepatitis B virus [4]. This molecule displayed a CC50 in series [2] of more than 1740 µM.

`COCC(=O)O[C@H]1C[C@H]2[C@]3(C)C(=O)C[C@]4(C)[C@@H]([C@@](C)(O)C(=O)CCC(C)(C)OC(C)=O)[C@H](OC(=O)COC)C[C@@]4(C)[C@@H]3C[C@H]3O[C@]32C(C)(C)[C@@H]1OC(=O)COC`: the IC50 is more than 1110 µM in the series on Hepatitis B virus [1], more than 1110 µM in the series with Hepatitis B virus [4] and 592 µM in the series with Hepatitis B virus [5]. In addition, the CC50 in series [2] is more than 1110 µM. The “Ratio CC50/IC50” value in series [7] was more than 1.9.
